# How the values were obtained:
# Format in all cases: functional
# PBMC [1] = experiment: Inhibition of human PBMC proliferation assessed as [3H]thymidine uptake at 100 uM after 3 days by scintillation counting
# Procedure, shortened: (§1)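 Human PBMC at 2 × 10^6 cells/mL were plated with or without PHA and exposed to test compound at 100 µM. Cultures were kept at 37 °C in humidified 5% CO2-air for 3 days, then pulsed with tritiated thymidine at 1 µCi/well for 16 h. Cells were harvested onto glass fiber filters, and radioactivity was counted by scintillation. Results are given as % inhibition.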
# PBMC [2] = experiment: Inhibition of 0.2 ug/ml PHA-stimulated human PBMC proliferation assessed as [3H]thymidine uptake at 100 uM after 3 days by scintillation counting; procedure, shortened: as §1
# PBMC [3] = experiment: Inhibition of 5 ug/ml PHA-stimulated human PBMC proliferation assessed as [3H]thymidine uptake at 100 uM after 3 days by scintillation counting; procedure, shortened: as §1
# PBMC [4] = experiment: Inhibition of human PBMC proliferation assessed as [3H]thymidine uptake at 5 uM after 3 days by scintillation counting
# PBMC [5] = experiment: Inhibition of 5 ug/ml PHA-stimulated human PBMC proliferation assessed as [3H]thymidine uptake at 5 uM after 3 days by scintillation counting
Structure (SMILES),inhibition at 100 µM (PBMC [1]) [%],inhibition (INH) (PBMC [2]) [%],inhibition (INH) (PBMC [3]) [%],inhibition at 5 µM (PBMC [4]) [%],inhibition (INH) (PBMC [5]) [%]
COc1cc2c(c(O)c1OC)-c1c(cc(O)c(OC)c1OC)C[C@@H](C)[C@@H](C)C2 [ARISANSCHININ G],54.7,76.3,92.5,–,–
COc1cc([C@@H]2c3cc(OC)c(O)cc3C(=O)[C@@H](C)[C@H]2C)ccc1O [ARISANTETRALONE A],59.7,78.1,91.9,–,–
C/C=C/C[C@@H](C)[C@@H](O)[C@H]1C(=O)N[C@@H](CC)C(=O)N(C)CC(=O)N(C)[C@@H](CC(C)C)C(=O)N[C@@H](C(C)C)C(=O)N(C)[C@@H](CC(C)C)C(=O)N[C@@H](C)C(=O)N[C@H](C)C(=O)N(C)[C@@H](CC(C)C)C(=O)N(C)[C@@H](CC(C)C)C(=O)N(C)[C@@H](C(C)C)C(=O)N1C [CYCLOSPORINE],–,–,–,25.5,89.9
COc1cc(C[C@@H](C)[C@@H](C)Cc2cc(O)c(OC)c(OC)c2)cc(O)c1OC [PREGOMISIN],63.9,83,95.6,–,–
COc1cc2c(cc1O)C(=O)[C@H](C)[C@@H](C)[C@@H]2c1ccc(OC)c(OC)c1 [ARISANTETRALONE D],34.1,70.1,83.9,–,–
COc1cc([C@@H]2c3cc(OC)c(OC)cc3C(=O)[C@@H](C)[C@H]2C)ccc1O,61,82.7,95.6,–,–
C/C=C(/C)C(=O)O[C@H]1c2cc(OC)c(OC)c(OC)c2-c2c(cc(O)c(OC)c2OC)C[C@@H](C)[C@@]1(C)O,44.5,67,44.3,–,–
C/C=C(/C)C(=O)O[C@H]1c2cc3c(c(OC)c2-c2c(cc(OC)c(OC)c2O)C[C@H](C)[C@]1(C)O)OCO3,12.7,16.4,14.6,–,–
C/C=C(/C)C(=O)O[C@H]1c2cc(OC)c(OC)c(O)c2-c2c(cc3c(c2OC)OCO3)C[C@@H](C)[C@@]1(C)O,47,74,66.6,–,–
COc1cc2c(c(OC)c1OC)-c1c(cc3c(c1OC)OCO3)[C@H](OC(=O)c1ccccc1)[C@@](C)(O)[C@@H](C)C2 [GOMISIN G],46.2,75.8,88.6,–,–
CC=C(C)C(=O)O[C@H]1c2cc3c(c(OC)c2-c2c(cc(OC)c(OC)c2OC)C[C@H](C)[C@]1(C)O)OCO3,36.1,75.2,58.9,–,–
COc1cc2c(cc1O)C(=O)[C@@H](C)[C@@H](C)[C@@H]2c1ccc(OC)c(OC)c1 [ARISANTETRALONE C],54.1,76.3,89.3,–,–
COc1cc([C@@H]2c3cc(O)c(OC)cc3C(=O)[C@@H](C)[C@H]2C)ccc1O [ARISANTETRALONE B],56.9,75.3,90.8,–,–
COc1cc2c(c(O)c1OC)-c1c(cc(O)c(OC)c1OC)C[C@H](C)[C@H](C)C2 [ARISANSCHININ F],58.5,81.7,92.9,–,–
COc1cc2c(c(O)c1OC)-c1c(cc(OC)c(OC)c1OC)C[C@@H](C)[C@@H](C)C2 [SCHISANHENOL],60.8,80.1,76,–,–
